This is an account of results in ChEMBL document CHEMBL1687785, “ampG gene of Pseudomonas aeruginosa and its role in β-lactamase expression” (2010).

What all share (assay type): functional
Test [1] deals with Escherichia coli. Briefly: Antimicrobial activity against tetracycline resistant Escherichia coli SNO301-1 harboring pEC1C carrying ampC, ampR from Enterobacter cloacae after 16 to 20 hrs by broth microdilution method. The essentials: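 CLSI broth microdilution: serial 2-fold β-lactam dilutions in Mueller-Hinton broth, inoculum about 10^4 cells from starter cultures at OD600 0.5; MIC read as lowest concentration preventing growth after 16 to 20 h at 37°C; triplicate determinations.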

Test [2] relates to Pseudomonas aeruginosa. Briefly: Antimicrobial activity against Pseudomonas aeruginosa isolate 16 obtained from cystic fibrosis patients after 16 to 20 hrs by broth microdilution method in presence of 120 uM carbonyl cyanide m-chlorophenyl-hydrazone. In outline:
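CLSI broth microdilution in Mueller-Hinton broth with CCCP added from a 10 mM DMSO stock to 120 μM final, alongside 2-fold serial antibiotic dilutions. Inoculum from starter cultures grown to OD600 0.5. MIC is the lowest concentration preventing growth after 16-20 h at 37°C. Triplicate.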
For orientation: Dilution methods test growth across graded concentrations, often in twofold steps.

For test [3], the system named is Pseudomonas aeruginosa. Briefly: Antimicrobial activity against Pseudomonas aeruginosa isolate 8 obtained from cystic fibrosis patients after 16 to 20 hrs by broth microdilution method in presence of 120 uM carbonyl cyanide m-chlorophenyl-hydrazone. The essentials: (§1)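 CLSI broth microdilution in Mueller-Hinton broth with serial antibiotic dilutions. CCCP was added from a 10 mM DMSO stock to 120 μM final, then the bacterial culture was added as inoculum (about 10^4 cells from OD600 0.5 starter cultures). MIC was the lowest concentration preventing growth after 16 to 20 h at 37°C, run in triplicate.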

The subject of test [4] is Pseudomonas aeruginosa. Briefly: Antimicrobial activity against ampG deficient Pseudomonas aeruginosa PAK harboring pUCP24 conferring resistance to gentamycin after 16 to 20 hrs by broth microdilution method in presence of 120 uM carbonyl cyanide m-chlorophenyl-hydrazone. The essentials: as §1
The subject of test [5] is Pseudomonas aeruginosa. Briefly: Antimicrobial activity against Pseudomonas aeruginosa isolate 7 obtained from cystic fibrosis patients after 16 to 20 hrs by broth microdilution method. The essentials: (§2)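 CLSI broth microdilution in Mueller-Hinton broth, serial 2-fold antibiotic dilutions. Inoculum about 10^4 cells per well, taken from starter cultures grown to OD600 0.5. MIC was the lowest antibiotic concentration preventing growth after 16 to 20 h at 37°C. Each MIC was determined in triplicate.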

In test [6] the test system is Pseudomonas aeruginosa. The experiment in a line: Antimicrobial activity against ampG deficient Pseudomonas aeruginosa PAO1 after 16 to 20 hrs by broth microdilution method. The essentials:
as §2

Test [7] concerns Pseudomonas aeruginosa. Briefly: Antimicrobial activity against Pseudomonas aeruginosa isolate 4 obtained from cystic fibrosis patients after 16 to 20 hrs by broth microdilution method in presence of 120 uM carbonyl cyanide m-chlorophenyl-hydrazone. In outline:
as §1

For test [8], the system named is Pseudomonas aeruginosa. The experiment in a line: Antimicrobial activity against Pseudomonas aeruginosa isolate 3 obtained from cystic fibrosis patients after 16 to 20 hrs by broth microdilution method. In outline: as §2
Test [9] has as its system Pseudomonas aeruginosa. Briefly: Antimicrobial activity against ampD, […], ampDh2 deficient Pseudomonas aeruginosa PAO1 after 16 to 20 hrs by broth microdilution method. In outline:
as §2

≈ marks a conversion by molar mass, not a printed value.

In general, MIC refers to the lowest concentration found to suppress growth. On to `CC1(C)S[C@@H]2[C@H](NC(=O)[C@H](N)c3ccccc3)C(=O)N2[C@H]1C(=O)O` [AMPICILLIN], for which the minimal inhibitory concentration (MIC) is 16 µg/mL (≈ 45.8 µM) in test [1]; 8 µg/mL in test [2]; 8 µg/mL in test [3]; 32 µg/mL in [4]; 256 µg/mL (≈ 733 µM) in [5]; 32 µg/mL (≈ 91.6 µM) in test [6]. In addition, the MIC was 512 µg/mL in test [7], 64 µg/mL (≈ 183 µM) in [8] and 1020 µg/mL (≈ 2930 µM) in test [9].
